Experimental data from different studies.
PTGER4: Prostaglandin E2 receptor EP4 subtype (PTGER4, Homo sapiens, UniProt P35408)
HTR1B: 5-hydroxytryptamine receptor 1B (HTR1B, Homo sapiens, UniProt P28222)
CDK7 with cyclin H: Cyclin-dependent kinase 7, with cyclin H (CDK7, Homo sapiens, UniProt P50613)

O=C(c1ccc(F)cc1)N(Cc1ccccc1)C1CCCCC1  inhibition (PTGER4; cell-free assay; 10 µM): 6%
Ic1cccc2cnccc12  inhibition (PTGER4; ligand displacement, radioligand; 10 µM): -6%
COc1cc(NC(C)=O)c(Cl)cc1C(=O)Nc1nccs1  inhibition (Calcitonin-gene-related peptide receptor, CALCRL/RAMP1 (Homo sapiens, UniProt O60894+Q16602); cell-free assay; 10 µM): -1.3%
CC(=O)c1nn(CC(=O)N2C[C@H](F)C[C@H]2C(=O)Nc2cccc(Br)n2)c2ccc(-c3cnc(C)nc3)cc12  inhibition (Prothrombin (F2, Homo sapiens, UniProt P00734); enzyme activity, inhibitor; 10 µM): 1.2%
Oc1cccc(Nc2nc(-c3ccc(F)cc3F)cs2)c1  inhibition (HTR1B; ligand displacement, radioligand; 10 µM): -7.1%
Cc1ccc(S(=O)(=O)N[C@@H](CC(=O)NC(C)(C)C)C(=O)NCc2ccccc2)cc1  inhibition (Proteasome component C5/PSMB8 (Homo sapiens, UniProt P20618+P28062); enzyme activity, inhibitor; 100 µM): ≤ 50%
CS(=O)(=O)Nc1cccc(-c2csc(NC(=O)CSc3nc4nccnc4c(=O)n3CCc3ccccc3)n2)c1  inhibition (Phosphatidylinositol 4-phosphate 5-kinase type-1 beta (PIP5K1B, Homo sapiens, UniProt O14986); enzyme activity, inhibitor; 10 µM): 3%
C=C(C)[C@@H](CC=C(C)C)C[C@@]12C[C@@H](CC=C(C)C)C(C)(C)[C@@](CC=C(C)C)(C(=O)C(C(=O)c3ccc(O)c(O)c3)=C1O)C2=O  inhibition (CDK7 with cyclin H; enzyme activity, inhibitor, ADP detection; 10 µM): 25.8%
CCN(CC)c1ccc(C2Nc3ccc(C(=O)c4ccccc4)cc3NC3=C2C(=O)CC(C)(C)C3)cc1 (centres unmarked)  inhibition (HTR1B; ligand displacement, radioligand; 10 µM): 6%
CO[C@H]1/C=C/O[C@@]2(C)Oc3c(C)c(O)c4c(O)c(c(/C=N/N5CCN(C)CC5)c(O)c4c3C2=O)NC(=O)/C(C)=C\C=C\[C@H](C)[C@H](O)[C@@H](C)[C@@H](O)[C@@H](C)[C@H](OC(C)=O)[C@@H]1C  inhibition (CDK7 with cyclin H; enzyme activity, inhibitor, ADP detection; 10 µM): 23.1%
N#Cc1cc(Cn2c(N3CCCC3)nc3ccccc32)ccc1F  inhibition (HTR1B; ligand displacement, radioligand; 10 µM): -19.3%
Nc1nccc(-c2c[nH]c3ccc(Br)cc23)n1  inhibition (CDK7 with cyclin H; enzyme activity, inhibitor, ADP detection; 10 µM): -32%
CCN(CC)c1ccc(C2=NNC(=O)CC2C)cc1[N+](=O)[O-] (centres unmarked)  inhibition (3',5'-cyclic-AMP phosphodiesterase 4D (PDE4D, Homo sapiens, UniProt Q08499); enzyme activity, inhibitor; 0.1 µM): 20%
COc1c(C(=O)/C=C(\O)c2ccccc2)ccc2occc12  inhibition (CDK7 with cyclin H; enzyme activity, inhibitor, ADP detection; 10 µM): -26%
O=C(c1ccc(Cl)cc1)N(Cc1ccccc1)C1CCCCC1  inhibition (HTR1B; ligand displacement, radioligand; 10 µM): -11.5%
CN(C)C1CCN(CC#Cc2nn(C3CCCC3)c3nc(NCc4ccccc4)ncc23)C1 (centres unmarked)  inhibition (Mitogen-activated protein kinase 1 (MAPK1, Homo sapiens, UniProt P28482); enzyme activity, inhibitor, FRET; 0.1 µM): 2%
CC(/C=C/C=C(\C)C(=O)O[C@@H]1O[C@H](CO[C@@H]2O[C@H](CO)[C@@H](O)[C@H](O)[C@H]2O)[C@@H](O)[C@H](O)[C@H]1O)=C\C=C\C=C(C)\C=C\C=C(/C)C(=O)O[C@@H]1O[C@H](CO[C@@H]2O[C@H](CO)[C@@H](O)[C@H](O)[C@H]2O)[C@@H](O)[C@H](O)[C@H]1O  inhibition (CDK7 with cyclin H; enzyme activity, inhibitor, ADP detection; 10 µM): 22.8%
